From ChEMBL document CHEMBL3797174, “Iodine catalyzed simple and efficient synthesis of antiproliferative 2-pyridones” (Bioorg Med Chem Lett, 2016)

Assays:
A549 = assay: Cytotoxicity against human A549 cells assessed as inhibition of cell proliferation after 24 hrs by MTT assay; type: functional, cell-based; details: A549, 24 h
Method in brief: (§1)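 MTT reduction by viable cells; formazan dissolved in DMSO, absorbance read at 570 nm. […] Values expressed as IC50 (µM).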

HepG2 = assay: Cytotoxicity against human HepG2 cells assessed as inhibition of cell proliferation after 24 hrs by MTT assay; type: functional, cell-based; details: HepG2, 24 h; method in brief: as §1
MCF7 [1] = assay: Cytotoxicity against human MCF7 cells assessed as inhibition of cell proliferation after 24 hrs by MTT assay; type: functional, cell-based; details: MCF7, 24 h
[2] = Cytotoxicity against human SKOV3 cells assessed as inhibition of cell proliferation after 24 hrs by MTT assay; type: functional, cell-based; details: SK-OV-3, 24 h; method in brief: as §1
MRC5 = assay: Cytotoxicity against human MRC5 cells assessed as cell viability after 24 hrs by MTT assay; type: cell-based; details: MRC5, 24 h; method in brief: as §1
MCF7 [3] = assay: Induction of apoptosis in human MCF7 cells assessed as increase in caspase 3 activation at 8 to 12 uM using AFC-conjugated […] as substrate after 24 to 48 hrs by fluorescence analysis relative to control; type: functional
MCF7 [4] = assay: Induction of apoptosis in human MCF7 cells assessed as increase in caspase 9 activation at 8 to 12 uM using AFC-conjugated […] as substrate after 24 to 48 hrs by fluorescence analysis relative to control; type: functional

Row | SMILES | IC50 (A549) [µM] | IC50 (HepG2) [µM] | IC50 (MCF7 [1]) [µM] | IC50 [2] [µM] | IC50 (MRC5) [µM] | fold change (FC) (MCF7 [3]) | fold change (FC) (MCF7 [4])
1 | CCOC(=O)c1c(C)[nH]c(=O)c(C#N)c1-c1ccc([N+](=O)[O-])cc1 | > 100 | 21.7 | 82 | > 100 | 2230 |  | 
2 | CCOC(=O)c1c(C)[nH]c(=O)c(C#N)c1-c1ccc(F)cc1 | 15.4 | 18.6 | 22.9 | > 100 | 149 |  | 
3 | CCOC(=O)c1c(C)[nH]c(=O)c(C#N)c1-c1cccs1 | 20.1 | 74 | 33.4 | 97.3 | 205 |  | 
4 | CCOC(=O)c1c(C)[nH]c(=O)c(C#N)c1-c1ccc2c(c1)OCO2 | 27.3 | > 100 | 34 | > 100 | 192 |  | 
5 | CCOC(=O)c1c(C)[nH]c(=O)c(C#N)c1-c1ccco1 | > 100 | 57.4 | 17.5 | 76 | 407 |  | 
6 | CCOC(=O)c1c(C)[nH]c(=O)c(C#N)c1-c1ccccc1Cl | 25 | 34.1 | 25.4 | > 100 | 229 |  | 
7 | CCOC(=O)c1c(C)[nH]c(=O)c(C#N)c1-c1cccc2ccccc12 | 24 | 32.3 | 31.4 | > 100 | 196 |  | 
8 | CCOC(=O)c1c(C)[nH]c(=O)c(C#N)c1-c1ccc(OC)cc1 | 25.1 | 51.5 | 36.1 | > 100 | 192 |  | 
9 | CCOC(=O)c1c(C)[nH]c(=O)c(C#N)c1-c1ccccc1 | > 100 | 38.5 | 22 | > 100 | 220 |  | 
10 | CCOC(=O)c1c(C)[nH]c(=O)c(C#N)c1-c1cc(OC)c(OC)c(OC)c1 | 23.4 | 20.9 | 18.1 | > 100 | 253 |  | 
11 | CCOC(=O)c1c(C)[nH]c(=O)c(C#N)c1-c1ccc(C#N)cc1 | > 100 | 20.2 | 9.32 | > 100 | 1220 |  | 
12 | COc1cccc2c1C(=O)c1c(O)c3c(c(O)c1C2=O)C[C@@](O)(C(=O)CO)C[C@@H]3O[C@H]1C[C@H](N)[C@H](O)[C@H](C)O1 [DOXORUBICIN] | 0.23 | 3.39 |  | 25 | 89.7 |  | 
13 | CCOC(=O)c1c(C)[nH]c(=O)c(C#N)c1-c1ccc(Br)cc1 | > 100 | 65.5 | 31.8 | > 100 | 310 |  | 
14 | CCOC(=O)c1c(C)[nH]c(=O)c(C#N)c1-c1ccc(C)cc1 | 15.8 | 11.9 | 8 | > 100 | 438 | 2 | 2
